Our source for the MIC and Ratio values is ChEMBL document CHEMBL1132760, “Coumarin inhibitors of gyrase B with N-propargyloxy-carbamate as an effective pyrrole bioisostere” (2000).

Each structure is given as a SMILES string. Values after ≈ are worked out from the molar mass of the structure shown.

One test concerns Enterococcus faecium. As to the kind of experiment: Antibacterial activity against vancomycin, teicoplanin, erythromycin resistant Enterococcus faecium. Type of test: functional. The method, boiled down:
(§1)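 MIC read after 24 h incubation by two-fold broth microdilution. Strains are tested with their labelled resistance phenotypes (ofloxacin, oxacillin, erythromycin, novobiocin, teicoplanin or vancomycin resistance, as given in each strain designation).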

Another test has as its system Streptococcus pyogenes. As to the kind of experiment: Antibacterial activity tested against Streptococcus pyogenes 02AIUC1. In kind it is functional. Put shortly: (§2)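 MIC by 2-fold broth microdilution, read after 24 h incubation; strain resistance phenotypes noted.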
The subject of test [1] is Staphylococcus aureus. The test is described as follows: Antibacterial activity against Staphylococcus aureus 011HT3. Type of test: functional. The method, boiled down:
as §2

The subject of test [2] is Staphylococcus aureus. As to the kind of experiment: Antibacterial activity tested against novobiocin resistant Staphylococcus aureus 011HT1. Type of test: functional. The method, boiled down: as §2
In test [3] the test system is Staphylococcus aureus. As to the kind of experiment: Antibacterial activity against ofloxacin,oxacillin,erythromycin resistant Staphylococcus aureus 011GO64. In kind it is functional. Put shortly:
as §1

The subject of test [4] is Staphylococcus epidermidis. As to the kind of experiment: Antibacterial activity against oxacillin resistant Staphylococcus epidermidis 012GO42. In kind it is functional. Put shortly:
as §1

Test [5] has as its system DNA gyrase (Staphylococcus aureus). As to the kind of experiment: In vitro activity against Staphylococcus aureus DNA gyrase supercoiling, expressed as IC50 novobiocin / IC50 compound.
Test [6] in a line: In vitro activity against Staphylococcus aureus DNA gyrase subunit B supercoiling, expressed as IC50 novobiocin / IC50 compound. Type of test: functional.

Broadly, the MIC is the least concentration at which growth counts as inhibited.

Regarding `CC#CCONC(=O)O[C@H]1[C@@H](O)[C@H](Oc2ccc3c(=O)c(C(=O)OCC)c(O)oc3c2C)OC(C)(C)[C@@H]1OC`, the MIC is above 40 µg/mL in the test with Enterococcus faecium; above 40 µg/mL against Streptococcus pyogenes; 10 µg/mL (≈ 18.2 µM) in the test with Staphylococcus aureus [1]; above 40 µg/mL against Staphylococcus aureus [2]; 40 µg/mL (≈ 72.8 µM) with Staphylococcus aureus [3]; 10 µg/mL (≈ 18.2 µM) in test [4]. Moreover, the Ratio in test [5] amounted to 0.5.

As to `C#CCONC(=O)O[C@H]1[C@@H](O)[C@H](Oc2ccc3c(O)c(C(=O)NCCO)c(=O)oc3c2C)OC(C)(C)[C@@H]1OC`, the Ratio in test [6] is 2.6. Also, the MIC was 1.2 µg/mL (≈ 2.18 µM) against Enterococcus faecium; 0.6 µg/mL (≈ 1.09 µM) against Streptococcus pyogenes; below 0.04 µg/mL with Staphylococcus aureus [1]; 1.2 µg/mL (≈ 2.18 µM) in the test with Staphylococcus aureus [2]; 0.08 µg/mL (≈ 0.145 µM) with Staphylococcus aureus [3]; below 0.04 µg/mL in test [4].

For `C#CCONC(=O)O[C@H]1[C@@H](O)[C@H](Oc2ccc3c(=O)c(/C(C)=N/OCC)c(O)oc3c2C)OC(C)(C)[C@@H]1OC`, the Ratio in test [6] amounted to 8.3. Also, the MIC against Enterococcus faecium turned out to be 1.2 µg/mL (≈ 2.19 µM); in the test with Streptococcus pyogenes, 0.6 µg/mL (≈ 1.09 µM); against Staphylococcus aureus [1] it was 0.08 µg/mL (≈ 0.146 µM); against Staphylococcus aureus [2] it was 2.5 µg/mL (≈ 4.56 µM); with Staphylococcus aureus [3], 0.15 µg/mL (≈ 0.273 µM); in test [4], 0.15 µg/mL (≈ 0.273 µM).

Regarding `C#CCONC(=O)O[C@H]1[C@@H](O)[C@H](Oc2ccc3c(=O)c(C(=O)NOC)c(O)oc3c2C)OC(C)(C)[C@@H]1OC`, in test [6], the Ratio stood at 11.1. The MIC was found to be 2.5 µg/mL (≈ 4.66 µM) in the test on Enterococcus faecium; 0.6 µg/mL (≈ 1.12 µM) in the test with Streptococcus pyogenes; 0.08 µg/mL (≈ 0.149 µM) in the test with Staphylococcus aureus [1]; 10 µg/mL (≈ 18.6 µM) in the test with Staphylococcus aureus [2]; 0.6 µg/mL (≈ 1.12 µM) in the test with Staphylococcus aureus [3]; 0.08 µg/mL (≈ 0.149 µM) in test [4].

On to `C#CCONC(=O)O[C@H]1[C@@H](O)[C@H](Oc2ccc3c(=O)c(C(=O)NOCC)c(O)oc3c2C)OC(C)(C)[C@@H]1OC`, for which, in test [6], the Ratio was determined as 5.6. The MIC against Enterococcus faecium was 0.6 µg/mL (≈ 1.09 µM); in the test with Streptococcus pyogenes it was 0.15 µg/mL (≈ 0.272 µM); against Staphylococcus aureus [1], below 0.04 µg/mL; in the test with Staphylococcus aureus [2], 1.2 µg/mL (≈ 2.18 µM); in the test on Staphylococcus aureus [3] it was 0.08 µg/mL (≈ 0.145 µM); in test [4], 0.6 µg/mL (≈ 1.09 µM).

In the case of `C#CCONC(=O)O[C@H]1[C@@H](O)[C@H](Oc2ccc3c(O)c(/C(C)=N/OCCN4CCOCC4)c(=O)oc3c2C)OC(C)(C)[C@@H]1OC`, in test [6], the Ratio worked out at 4. The MIC with Enterococcus faecium is 20 µg/mL (≈ 31.6 µM); with Streptococcus pyogenes it was 1.2 µg/mL (≈ 1.89 µM); against Staphylococcus aureus [1] it was 0.15 µg/mL (≈ 0.237 µM); against Staphylococcus aureus [2], 5 µg/mL (≈ 7.89 µM); in the test with Staphylococcus aureus [3], 0.6 µg/mL (≈ 0.947 µM); in test [4], 0.15 µg/mL (≈ 0.237 µM).

In the case of `C#CCONC(=O)O[C@H]1[C@@H](O)[C@H](Oc2ccc3c(O)c(C(C)=O)c(=O)oc3c2C)OC(C)(C)[C@@H]1OC`, in test [6], the Ratio worked out at 8.1. Moreover, the MIC is 1.2 µg/mL (≈ 2.37 µM) against Enterococcus faecium; 0.3 µg/mL (≈ 0.593 µM) in the test on Streptococcus pyogenes; below 0.04 µg/mL against Staphylococcus aureus [1]; 2.5 µg/mL (≈ 4.95 µM) against Staphylococcus aureus [2]; 0.6 µg/mL (≈ 1.19 µM) in the test on Staphylococcus aureus [3]; below 0.04 µg/mL in test [4].

Consider `C#CCONC(=O)O[C@H]1[C@@H](O)[C@H](Oc2ccc3c(=O)c(/C(C)=N/OCOCCOC)c(O)oc3c2C)OC(C)(C)[C@@H]1OC`, for which the Ratio in test [6] came to 4. Moreover, the MIC came out at 5 µg/mL (≈ 8.22 µM) against Enterococcus faecium; 0.6 µg/mL (≈ 0.986 µM) with Streptococcus pyogenes; 0.08 µg/mL (≈ 0.131 µM) against Staphylococcus aureus [1]; 10 µg/mL (≈ 16.4 µM) against Staphylococcus aureus [2]; 0.6 µg/mL (≈ 0.986 µM) against Staphylococcus aureus [3]; 1.2 µg/mL (≈ 1.97 µM) in test [4].
